# Shown are actives, neighbours in structure and some others; about 3.1% of the full set was active somewhere.
# PRMT1 FP inh: PRMT1 (human) inhibition, primary screen; Q99873; recombinant PRMT1, activity-based probe fluorescence polarization; inhibition, % at 2.79 µM; 370,000 tested, 1.3% active; AID 652257;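 active means inhibition above about 21% made by adding two undisclosed values, limit read from the data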
# ABHD5 PLIN5 PPI: ABHD5-PLIN5 protein interaction inhibition. Q00G26+Q8WTS1. Split G. princeps luciferase complementation, luminescence, 4 h. inhibition, % at 4 µM. 360,000 tested, 0.78% active. AID 602281;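 active means inhibition above the mean inhibition across every tested compound plus 3 SD, cut at about 22% in these data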;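 further: 0% = DMSO only wells and the 100% control is not disclosed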
# Target sequence (Q00G26 whole entry, looked up): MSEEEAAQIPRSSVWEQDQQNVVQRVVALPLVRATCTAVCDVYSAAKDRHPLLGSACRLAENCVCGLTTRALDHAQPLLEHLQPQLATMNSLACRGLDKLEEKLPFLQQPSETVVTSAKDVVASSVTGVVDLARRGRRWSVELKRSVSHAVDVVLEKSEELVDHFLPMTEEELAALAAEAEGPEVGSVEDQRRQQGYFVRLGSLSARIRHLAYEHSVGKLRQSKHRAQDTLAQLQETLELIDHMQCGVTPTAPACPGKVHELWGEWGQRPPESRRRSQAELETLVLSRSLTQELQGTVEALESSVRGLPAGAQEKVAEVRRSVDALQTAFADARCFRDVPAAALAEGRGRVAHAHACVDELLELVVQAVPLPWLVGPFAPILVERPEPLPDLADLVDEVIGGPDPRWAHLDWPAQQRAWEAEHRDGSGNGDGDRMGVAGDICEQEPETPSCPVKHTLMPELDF
# Target sequence (Q8WTS1 whole entry, looked up): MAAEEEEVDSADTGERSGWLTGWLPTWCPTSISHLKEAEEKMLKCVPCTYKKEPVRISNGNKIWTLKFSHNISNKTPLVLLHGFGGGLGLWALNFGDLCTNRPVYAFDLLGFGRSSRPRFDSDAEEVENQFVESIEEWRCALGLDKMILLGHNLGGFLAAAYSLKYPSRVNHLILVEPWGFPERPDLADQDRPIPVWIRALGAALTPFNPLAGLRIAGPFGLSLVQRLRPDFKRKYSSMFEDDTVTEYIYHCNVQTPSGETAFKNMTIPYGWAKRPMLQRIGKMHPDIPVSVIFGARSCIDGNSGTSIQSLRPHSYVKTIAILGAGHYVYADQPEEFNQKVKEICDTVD
# LEDGF integ inh: blocks HIV-1 LEDGF/p75-dependent DNA integration | TR-FRET IN-LEDGF/p75 DNA integration, Eu/Cy5 | inhibition, % at 3.7 µM | 370,000 tested, 0.64% active;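 active means inhibition above the screen-wide mean plus 3 SD, cut at about 13% in these data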;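 further: signal is the Cy5 over europium emission ratio at 671 and 618 nm; 0% = plate median of compound wells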
# RBBP9 inhibitor: blocks human serine hydrolase RBBP9; O75884; recombinant RBBP9, FP-Rh probe fluorescence polarization; inhibition, % at 7.94 µM; 220,000 tested, 0.2% active; AID 1515;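 active means inhibition above the campaign mean of all tested compounds plus 3 SD, cut at about 14% in these data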;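 further: plate controls were DMSO wells with RBBP9 for no effect and wells lacking RBBP9 protein for full effect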
#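 Controls: DMSO-treated enzyme wells and wells lacking RBBP9 | Material: RBBP9 protein | Technique: Fluorescence polarization | Replication: Single well per compound, no replicates | Buffer or medium: Tris-NaCl-Pluronic buffer, pH 8.0 | Timing: 30 min compound preincubation, 45 min probe labeling, 25 °C | Read-out basis: Percent inhibition from mP, scaled between DMSO and no-protein wells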
# UHRF1 MBD2 ctr: blocks human UHRF1 binding to methylated DNA | Q96T88 | UHRF1 binding to methylated oligo, TR-FRET | inhibition, % at 4.4 µM | 370,000 tested, 0.75% active | AID 687016; in the data active means inhibition above about 21%;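 further: UHRF1 SRA domain binding a hemimethylated CpG hairpin DNA probe; 0% = median of test compound wells and 100% = reference inhibitor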
# MBD2 DNA inh: blocks human MBD2 binding to methylated DNA; Q9UBB5; TR-FRET, MBD2 binding to methylated oligonucleotide; inhibition, % at 4.4 µM; 370,000 tested, 0.31% active; in the data active means inhibition above about 13%
# The depositor's hits bear a star; nt = not tested or not shown.
SMILES,PRMT1 FP inh,ABHD5 PLIN5 PPI,LEDGF integ inh,RBBP9 inhibitor,UHRF1 MBD2 ctr,MBD2 DNA inh
Nc1ccc(C(=O)Nc2ccc3c(O)cc(S(=O)(=O)O)cc3c2)cc1,7,0,6,nt,2,0
CCc1cccc(C)c1NC(=O)c1cccc(N(C)C)c1,23*,-6,1,-6,-1,-1
COc1cc(/C=C2/C(=O)NN(c3cccc(Cl)c3)C2=O)cc(OC)c1O,22*,3,-1,nt,-1,1
O=C(NC1CC1)C1Nc2ccc(OC(F)(F)F)cc2C2C=CCC12 (configuration not stated),22*,4,-1,nt,-8,-1
CCCCN1CC(COCc2ccccc2)Oc2cccc(Oc3ccc(SC)c(C)c3)c2S1(=O)=O (configuration not stated),1,nt,-2,nt,23*,13
Cc1ccc(NC(=O)OC2CC3CC2[C@H]2CCCCN2[C@H]3Cc2ccccc2)cc1 (some centres not stated),-2,nt,4,nt,-1,-2
CCOC(=O)Cn1cc(CN2CCS(=O)(=O)N(Cc3ccc(C)cc3)C(C(=O)OC)C2)nn1 (configuration not stated),-1,nt,0,nt,14,12
C#CCn1c2ccccc2c2nc3ccccc3nc21,1,2,-2,nt,23*,0
C[C@@H]1ON(C)[C@H]2C[C@H]3c4cc(Br)ccc4CCN3C[C@@H]12,2,nt,-2,nt,2,4
C=CCc1cccc(/C=N/c2ncccc2O)c1O,22*,-28,0,7,-8,-5
O=C(C[n+]1cc(-c2ccc(F)cc2)n2c1CCC2)Nc1nc(-c2ccccc2)cs1,1,16,-4,8,44*,-2
Cc1ccc(-n2c(-c3nn(C)cc3Cl)n[nH]c2=S)cc1,0,-6,1,-6,21*,3
S=C(CN1CCCC1=S)N1CCOCC1,-3,1,2,nt,2,-8
CCOC(=O)c1cnc2c(C(=O)OC)cccc2c1NCc1ccco1,22*,2,7,-10,0,-1
O=C1[C@H](Oc2ccccc2)[C@@H](c2ccccc2)N1c1ccncc1,1,-1,-3,nt,-1,3
COc1ccc(C=CC(=O)c2c(OC)cc(OC)c(OC)c2O)cc1,8,23*,-4,nt,4,13
c1ccc(COCCc2cn(Cc3ccccc3)c3ccccc23)cc1,5,nt,-4,nt,1,0
CC(C)C[C@H](N)c1nnc(S(=O)(=O)Cc2ccc(F)cc2)o1,nt,31*,nt,3,nt,nt
CCCCOc1ccc(C(=O)NC2CCCCN(Cc3ccc(Cl)cc3)C2=O)cc1 (configuration not stated),-1,nt,6,nt,0,1
N=c1c2c(ccn1CCCCc1ccccc1)Oc1ccc3ccccc3c1C2c1ccccc1 (configuration not stated),-5,nt,-2,nt,-4,3
Cc1nc2ccccc2n1CCc1nc2c3ccccc3nc(=S)n2[nH]1,2,-11,-3,-10,22*,-1
COc1ccc2c(CN3CCCCC3)cc(=O)oc2c1,0,6,-1,nt,21*,8
CCSc1n[nH]c(=S)s1,3,-3,-3,-4,0,2
CCOC(=O)c1ccc(NC(=O)c2cc3ccccc3o2)cc1,1,-10,1,-7,26*,3
Cc1ccccc1NC(=O)/C=C/c1ccc([N+](=O)[O-])s1,nt,29*,nt,-7,nt,nt
O=C(CCCCl)Nc1c2c(nn1-c1ccccc1)CSC2,23*,0,1,nt,-6,2
COc1ccc(-n2c(SCc3ccc([N+](=O)[O-])cc3)nnc2-c2ccco2)cc1,1,nt,0,nt,-2,-7
O=C(O)c1cccc2c1C(=O)c1ccccc1C2=O,3,1,-4,-2,2,1

# Assay outcomes from PubChem.
